Key:
Meriones unguiculatus = assay: Inhibition of GR-73632-induced foot tapping in Mongolian gerbil at 1 mg/kg, po after 4 hrs; format: functional
Method in brief: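 Female Mongolian gerbils were dosed orally in 0.4% methylcellulose/distilled water before icv injection of GR73632 (3 pmol in 5 μl). After recovery from anaesthesia, animals were placed in clear boxes for 5 min. Duration of rhythmic hind-foot tapping was timed and expressed as percent decrease (% inhibition).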

Substance-P receptor = Substance-P receptor (Homo sapiens, UniProt P25103); assay: Displacement of [3H]Sar-Met substance P from human recombinant NK1 receptor expressed in CHO cells; format: cell-based
Chain of Substance-P receptor (P25103 whole entry): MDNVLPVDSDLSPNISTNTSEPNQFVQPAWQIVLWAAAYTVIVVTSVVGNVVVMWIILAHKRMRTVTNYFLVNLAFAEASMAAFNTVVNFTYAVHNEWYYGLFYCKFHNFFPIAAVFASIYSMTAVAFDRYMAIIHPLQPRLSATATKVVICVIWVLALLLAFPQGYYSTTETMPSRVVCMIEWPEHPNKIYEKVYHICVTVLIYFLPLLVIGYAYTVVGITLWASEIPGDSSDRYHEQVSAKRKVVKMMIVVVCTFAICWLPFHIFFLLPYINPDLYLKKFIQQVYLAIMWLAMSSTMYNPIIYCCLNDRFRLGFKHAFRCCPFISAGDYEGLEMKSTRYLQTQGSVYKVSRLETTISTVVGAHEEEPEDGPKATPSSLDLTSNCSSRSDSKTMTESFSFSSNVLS
Method in brief: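 Membranes from CHO cells expressing recombinant human NK1 receptor. Radioligand was [³H]-Sar-Met substance P at about its experimentally derived Kd. Ki was calculated with the Cheng–Prusoff equation. Values are the mean of two or three independent determinations.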

Neuromedin-K receptor [1] = target: T1, Neuromedin-K receptor (Homo sapiens, UniProt P29371); assay: Displacement of [3H]neurokinin B from human recombinant NK3 receptor in CHO cells; format: cell-based; settings: in the assay text read “[125I]neurokinin B” for “[3H]neurokinin B”
T1 sequence (P29371 whole entry): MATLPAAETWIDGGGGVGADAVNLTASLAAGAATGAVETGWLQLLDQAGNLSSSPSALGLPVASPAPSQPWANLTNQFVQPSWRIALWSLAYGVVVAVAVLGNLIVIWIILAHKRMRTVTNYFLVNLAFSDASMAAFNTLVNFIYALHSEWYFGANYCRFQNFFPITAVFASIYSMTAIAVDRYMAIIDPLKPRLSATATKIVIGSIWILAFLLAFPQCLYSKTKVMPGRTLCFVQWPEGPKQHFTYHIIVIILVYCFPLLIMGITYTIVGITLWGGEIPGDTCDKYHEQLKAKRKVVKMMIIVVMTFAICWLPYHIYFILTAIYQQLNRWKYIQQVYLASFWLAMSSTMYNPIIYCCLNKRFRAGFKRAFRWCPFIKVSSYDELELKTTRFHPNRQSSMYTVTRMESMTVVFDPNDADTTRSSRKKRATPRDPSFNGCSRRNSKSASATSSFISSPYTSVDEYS
Method in brief: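 Membrane preparations came from CHO cells expressing recombinant human NK3 receptor. Labelled neurokinin B ligand was used near its experimentally derived Kd. Ki was obtained by the Cheng–Prusoff equation. Values are the average of two or three independent determinations.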

[2] = target: T2, Substance-K receptor (Homo sapiens) (UniProt P21452); assay: Inhibition of [3H]neurokinin A binding to human recombinant NK2 receptor in CHO cells at 3 uM; format: cell-based
T2 sequence (whole entry): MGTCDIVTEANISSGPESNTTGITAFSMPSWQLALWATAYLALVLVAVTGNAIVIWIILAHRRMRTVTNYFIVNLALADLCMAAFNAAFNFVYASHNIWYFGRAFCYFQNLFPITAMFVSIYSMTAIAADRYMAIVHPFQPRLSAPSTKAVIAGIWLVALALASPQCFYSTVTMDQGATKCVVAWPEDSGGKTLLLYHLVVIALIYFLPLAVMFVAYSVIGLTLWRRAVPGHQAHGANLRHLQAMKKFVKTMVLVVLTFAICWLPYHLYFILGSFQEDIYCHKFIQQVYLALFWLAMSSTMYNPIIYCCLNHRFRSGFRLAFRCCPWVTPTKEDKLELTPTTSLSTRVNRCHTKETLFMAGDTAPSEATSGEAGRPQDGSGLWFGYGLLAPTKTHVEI
Method in brief: (§1)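 Competition binding used membranes of CHO cells carrying recombinant human NK2 receptor. [³H]neurokinin A was the ligand, at a concentration near its experimentally derived Kd. Data are the average of two or three independent determinations.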

[3] = target: T2, Substance-K receptor (Homo sapiens); assay: Inhibition of [3H]neurokinin A binding to human recombinant NK2 receptor in CHO cells at 0.3 uM; format: cell-based; method in brief: as §1
Neuromedin-K receptor [4] = target: T1, Neuromedin-K receptor; assay: Displacement of [125I]neurokinin B from human recombinant NK3 receptor in CHO cells

Compound | Ki (Substance-P receptor) [nM] | Ki (Neuromedin-K receptor [1]) [nM] | inhibition [2] [%] | inhibition [3] [%] | Ki (Neuromedin-K receptor [4]) [nM] | inhibition in vivo at 1 mg/kg (Meriones unguiculatus) [%]
C[C@@H](OC[C@]1(c2ccccc2)C[C@](N)(C(=O)N2CCCCC2)C1)c1cc(C(F)(F)F)cc(C(F)(F)F)c1 | 1.3 |  |  |  |  | 15
C[C@@H](OC[C@]1(c2ccccc2)C[C@H](N2CCCC2=O)C1)c1cc(C(F)(F)F)cc(C(F)(F)F)c1 | 0.3 |  |  |  |  | 3
C[C@@H](OCC1(c2ccccc2)CC(N)C1)c1cc(C(F)(F)F)cc(C(F)(F)F)c1 (stereo partly drawn) | 0.02 | 4050 | 25 |  |  | 21
C[C@@H](OCC1(c2ccccc2)CC(NCc2n[nH]c(O)n2)C1)c1cc(C(F)(F)F)cc(C(F)(F)F)c1 (stereo partly drawn) | 0.5 |  |  |  |  | 22
C[C@@H](OC[C@]1(c2ccccc2)C[C@@H](N2CCCC2=O)C1)c1cc(C(F)(F)F)cc(C(F)(F)F)c1 (mixture of isomers) | 0.4 |  |  |  |  | 41
C[C@@H](OCC1(c2ccccc2)CC(NCc2ccccc2)C1)c1cc(C(F)(F)F)cc(C(F)(F)F)c1 (stereo partly drawn) | 0.3 |  |  |  |  | 25
C[C@@H](OCC1(c2ccccc2)CC(=O)C1)c1cc(C(F)(F)F)cc(C(F)(F)F)c1 | 2.4 |  |  |  |  | 11

Second part, led by results:

Ki (Substance-P receptor) [nM] | Ki (Neuromedin-K receptor [1]) [nM] | inhibition [2] [%] | inhibition [3] [%] | Ki (Neuromedin-K receptor [4]) [nM] | Compound | inhibition in vivo at 1 mg/kg (Meriones unguiculatus) [%]
1.3 |  |  |  |  | C[C@@H](OC[C@]1(c2ccccc2)C[C@](N)(C(=O)N2CCCC2)C1)c1cc(C(F)(F)F)cc(C(F)(F)F)c1 | 13
0.5 |  |  |  |  | CNC(=O)[C@]1(N)C[C@](CO[C@H](C)c2cc(C(F)(F)F)cc(C(F)(F)F)c2)(c2ccccc2)C1 | 58
0.43 |  |  |  |  | C[C@@H](OC[C@]1(c2ccccc2)C[C@@](N)(C(N)=O)C1)c1cc(C(F)(F)F)cc(C(F)(F)F)c1 | 30
3.3 |  |  |  |  | C[C@@H](OC[C@]1(c2ccccc2)C[C@](N)(C(=O)N(C)C)C1)c1cc(C(F)(F)F)cc(C(F)(F)F)c1 | 79
1 | 2000 |  | 1.2 |  | CNC(=O)[C@]1(N)C[C@@](CO[C@H](C)c2cc(C(F)(F)F)cc(C(F)(F)F)c2)(c2ccccc2)C1 | 98
0.4 |  | 23 |  | 2130 | CC(=O)N[C@H]1C[C@](CO[C@H](C)c2cc(C(F)(F)F)cc(C(F)(F)F)c2)(c2ccccc2)C1 | 25
1 |  |  |  |  | C[C@@H](OC[C@]1(c2ccccc2)C[C@](N)(C(N)=O)C1)c1cc(C(F)(F)F)cc(C(F)(F)F)c1 | 81
0.1 |  | 26 |  | 631 | CC(=O)N[C@H]1C[C@@](CO[C@H](C)c2cc(C(F)(F)F)cc(C(F)(F)F)c2)(c2ccccc2)C1 | 23

From ChEMBL document CHEMBL1138954, “Cyclobutane derivatives as potent NK1 selective antagonists” (Bioorg Med Chem Lett, 2006)
